The source made the active and inactive calls. No cut-off for these calls is given here.

Two molecules from ChEMBL document CHEMBL1149106, “Design, synthesis, and evaluation of aza-peptide epoxides as selective and potent inhibitors of caspases-1, -3, -6, and -8” (J Med Chem, 2004) can be followed below.

Chain of Pepsin A (Sus scrofa) (P00791 60-385 limits assumed): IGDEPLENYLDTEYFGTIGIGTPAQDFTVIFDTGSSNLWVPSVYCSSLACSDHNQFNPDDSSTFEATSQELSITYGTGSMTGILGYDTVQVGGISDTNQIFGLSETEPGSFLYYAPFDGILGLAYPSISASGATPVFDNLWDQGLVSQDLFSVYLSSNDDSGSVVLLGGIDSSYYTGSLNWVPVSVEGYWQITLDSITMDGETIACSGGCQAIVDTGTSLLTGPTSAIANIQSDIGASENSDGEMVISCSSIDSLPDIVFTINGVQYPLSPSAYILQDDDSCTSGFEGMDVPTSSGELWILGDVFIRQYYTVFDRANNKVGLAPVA
Chain of Caspase-8 (Homo sapiens) (Q14790 217-374 limits assumed): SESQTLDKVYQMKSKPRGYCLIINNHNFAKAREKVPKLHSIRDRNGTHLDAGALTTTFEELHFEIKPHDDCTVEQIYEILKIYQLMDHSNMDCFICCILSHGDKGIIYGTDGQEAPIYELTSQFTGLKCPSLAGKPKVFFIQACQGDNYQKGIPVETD
Chain of Caspase-8 (Homo sapiens) (Q14790 385-479 limits assumed): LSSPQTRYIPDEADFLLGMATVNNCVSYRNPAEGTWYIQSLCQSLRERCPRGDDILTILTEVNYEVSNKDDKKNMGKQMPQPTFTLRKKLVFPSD

One assay deals with T1, Caspase-6 (Homo sapiens) (UniProt P55212).
T1 sequence (whole entry): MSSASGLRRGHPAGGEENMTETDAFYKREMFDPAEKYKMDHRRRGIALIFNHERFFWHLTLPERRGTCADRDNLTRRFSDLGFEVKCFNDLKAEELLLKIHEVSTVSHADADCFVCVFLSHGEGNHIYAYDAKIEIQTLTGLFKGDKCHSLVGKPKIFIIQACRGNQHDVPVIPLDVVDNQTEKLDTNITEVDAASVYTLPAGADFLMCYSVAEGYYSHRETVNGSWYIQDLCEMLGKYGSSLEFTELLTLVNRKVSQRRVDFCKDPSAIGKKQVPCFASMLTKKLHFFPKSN
In words: Second-order inhibition rate of caspase-6 was determined by progress curve method. Summed up:
(§1)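 Caspases-3, -6 and -8 were assayed in 50 mM HEPES, 100 mM NaCl, 0.1% (w/v) CHAPS, 10% (w/v) sucrose and 10 mM DTT, pH 7.4. Substrate: Cbz-DEVD-AFC or Cbz-DEVD-AMC.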
The molecule `CC(C)[C@H](NC(=O)CCc1ccccc1)C(=O)N[C@@H](C)C(=O)NN(CC(=O)O)C(=O)[C@H]1O[C@@H]1C(=O)OCc1ccccc1` (stereo in doubt; 23d(S,S)) gave a k2 of 165 M⁻¹ s⁻¹.
The same measure, in the same setting: as for `CCOC(=O)[C@H]1O[C@@H]1C(=O)N(CC(=O)O)NC(=O)[C@@H](NC(=O)[C@H](CCC(=O)O)NC(=O)[C@@H](NC(=O)OCc1ccccc1)[C@@H](C)CC)[C@@H](C)O`, the figure is 45800 M⁻¹ s⁻¹.

The next assay concerns the target T2, Caspase-3 (Homo sapiens) (UniProt P42574).
T2 sequence (whole entry): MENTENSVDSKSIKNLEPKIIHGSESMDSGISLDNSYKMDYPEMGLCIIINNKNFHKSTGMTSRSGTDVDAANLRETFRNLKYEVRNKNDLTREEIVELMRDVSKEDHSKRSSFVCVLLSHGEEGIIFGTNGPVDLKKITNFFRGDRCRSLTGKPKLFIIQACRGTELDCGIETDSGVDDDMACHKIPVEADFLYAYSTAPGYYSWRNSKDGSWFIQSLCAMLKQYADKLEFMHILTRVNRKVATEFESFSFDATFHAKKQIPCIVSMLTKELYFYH
In words: Second-order inhibition rate of caspase-3 was determined by progress curve method. Summed up:
as §1
`CC(C)[C@H](NC(=O)CCc1ccccc1)C(=O)N[C@@H](C)C(=O)NN(CC(=O)O)C(=O)[C@H]1O[C@@H]1C(=O)OCc1ccccc1` (stereo in doubt; 23d(S,S)) had a k2 of 1470 M⁻¹ s⁻¹.
Same read-out and setting: under `CCOC(=O)[C@H]1O[C@@H]1C(=O)N(CC(=O)O)NC(=O)[C@@H](NC(=O)[C@H](CCC(=O)O)NC(=O)[C@@H](NC(=O)OCc1ccccc1)[C@@H](C)CC)[C@@H](C)O` stands 4080 M⁻¹ s⁻¹.

In another assay the target is Granzyme B (Homo sapiens) (UniProt P10144). Kind of assay: Tested for inhibition of granzyme B by the compound.
Chain of Granzyme B (Homo sapiens) (P10144 whole entry): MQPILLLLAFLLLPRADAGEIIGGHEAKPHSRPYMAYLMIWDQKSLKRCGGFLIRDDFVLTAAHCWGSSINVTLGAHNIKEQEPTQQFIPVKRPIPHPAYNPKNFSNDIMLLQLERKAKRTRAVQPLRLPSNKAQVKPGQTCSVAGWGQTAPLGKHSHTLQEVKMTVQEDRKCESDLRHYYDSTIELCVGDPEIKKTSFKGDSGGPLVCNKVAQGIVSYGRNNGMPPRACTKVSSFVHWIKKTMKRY
`CC(C)[C@H](NC(=O)CCc1ccccc1)C(=O)N[C@@H](C)C(=O)NN(CC(=O)O)C(=O)[C@H]1O[C@@H]1C(=O)OCc1ccccc1` (stereo in doubt; 23d(S,S)) gave a k obs / 1 below 0.3 M⁻¹ s⁻¹.
Still for that read-out and setting: as for `CCOC(=O)[C@H]1O[C@@H]1C(=O)N(CC(=O)O)NC(=O)[C@@H](NC(=O)[C@H](CCC(=O)O)NC(=O)[C@@H](NC(=O)OCc1ccccc1)[C@@H](C)CC)[C@@H](C)O`, the figure is 0.65 M⁻¹ s⁻¹.

In another assay the target is Plasmepsin II (Plasmodium falciparum) (UniProt P46925). Kind of assay: Inhibition of plasmepsin-2 from Plasmodium falciparum; NI = No Inhibition.
Chain of Plasmepsin II (Plasmodium falciparum) (P46925 125-453 limits assumed): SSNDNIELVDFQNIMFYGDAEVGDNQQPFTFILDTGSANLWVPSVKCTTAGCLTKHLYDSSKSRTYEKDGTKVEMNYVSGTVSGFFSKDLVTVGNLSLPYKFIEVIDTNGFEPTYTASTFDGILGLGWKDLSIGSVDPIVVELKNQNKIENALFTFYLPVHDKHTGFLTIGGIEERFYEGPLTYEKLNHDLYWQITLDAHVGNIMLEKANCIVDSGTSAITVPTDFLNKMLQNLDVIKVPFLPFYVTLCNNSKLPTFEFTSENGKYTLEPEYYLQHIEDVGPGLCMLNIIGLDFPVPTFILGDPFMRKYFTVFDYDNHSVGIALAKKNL
For `CC(C)[C@H](NC(=O)CCc1ccccc1)C(=O)N[C@@H](C)C(=O)NN(CC(=O)O)C(=O)[C@H]1O[C@@H]1C(=O)OCc1ccccc1` (stereo in doubt; 23d(S,S)), the “k obs / 1” value was “inactive”.
Still for that read-out and setting: as for `CCOC(=O)[C@H]1O[C@@H]1C(=O)N(CC(=O)O)NC(=O)[C@@H](NC(=O)[C@H](CCC(=O)O)NC(=O)[C@@H](NC(=O)OCc1ccccc1)[C@@H](C)CC)[C@@H](C)O`, the entry is “inactive”.

The target of the next assay is Cathepsin D (Homo sapiens) (UniProt P07339). In words: Tested for inhibition of human cathepsin D by the compound; NI = No Inhibition.
Chain of Cathepsin D (Homo sapiens) (P07339 65-162 limits assumed): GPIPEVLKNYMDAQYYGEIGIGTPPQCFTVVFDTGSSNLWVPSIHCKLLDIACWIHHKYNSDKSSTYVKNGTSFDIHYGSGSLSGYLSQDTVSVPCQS
Chain of Cathepsin D (Homo sapiens) (P07339 169-412 limits assumed): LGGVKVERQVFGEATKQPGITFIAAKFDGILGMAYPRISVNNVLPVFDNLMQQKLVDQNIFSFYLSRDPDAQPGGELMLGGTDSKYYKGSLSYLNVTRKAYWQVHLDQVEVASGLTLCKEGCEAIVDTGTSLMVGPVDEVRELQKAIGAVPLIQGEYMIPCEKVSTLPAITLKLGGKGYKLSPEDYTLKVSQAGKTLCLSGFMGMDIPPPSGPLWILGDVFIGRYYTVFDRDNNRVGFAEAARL
In the case of `CC(C)[C@H](NC(=O)CCc1ccccc1)C(=O)N[C@@H](C)C(=O)NN(CC(=O)O)C(=O)[C@H]1O[C@@H]1C(=O)OCc1ccccc1` (stereo in doubt; 23d(S,S)), the “k obs / 1” value is “inactive”.
Same read-out and setting: under `CCOC(=O)[C@H]1O[C@@H]1C(=O)N(CC(=O)O)NC(=O)[C@@H](NC(=O)[C@H](CCC(=O)O)NC(=O)[C@@H](NC(=O)OCc1ccccc1)[C@@H](C)CC)[C@@H](C)O` stands “inactive”.

A further assay has as its target Cathepsin B (Homo sapiens) (UniProt P07858). In words: Tested for inhibition of cathepsin B by the compound; NI = No Inhibition.
Regarding `CCOC(=O)[C@H]1O[C@@H]1C(=O)N(CC(=O)O)NC(=O)[C@@H](NC(=O)[C@H](CCC(=O)O)NC(=O)[C@@H](NC(=O)OCc1ccccc1)[C@@H](C)CC)[C@@H](C)O`, the “k obs / 1” value was “inactive”.

For the next assay, the target named is Human immunodeficiency virus type 1 protease (Human immunodeficiency virus 1) (UniProt Q72874). In words: Tested for inhibition of HIV-1 protease by the compound; NI = No Inhibition.
With `CC(C)[C@H](NC(=O)CCc1ccccc1)C(=O)N[C@@H](C)C(=O)NN(CC(=O)O)C(=O)[C@H]1O[C@@H]1C(=O)OCc1ccccc1` (stereo in doubt; 23d(S,S)), the “k obs / 1” value was “inactive”.
For the molecule `CCOC(=O)[C@H]1O[C@@H]1C(=O)N(CC(=O)O)NC(=O)[C@@H](NC(=O)[C@H](CCC(=O)O)NC(=O)[C@@H](NC(=O)OCc1ccccc1)[C@@H](C)CC)[C@@H](C)O`, the “k obs / 1” value was “inactive”.

The next assay has as its target T3, Caspase-1 (Homo sapiens) (UniProt P29466).
T3 sequence (whole entry): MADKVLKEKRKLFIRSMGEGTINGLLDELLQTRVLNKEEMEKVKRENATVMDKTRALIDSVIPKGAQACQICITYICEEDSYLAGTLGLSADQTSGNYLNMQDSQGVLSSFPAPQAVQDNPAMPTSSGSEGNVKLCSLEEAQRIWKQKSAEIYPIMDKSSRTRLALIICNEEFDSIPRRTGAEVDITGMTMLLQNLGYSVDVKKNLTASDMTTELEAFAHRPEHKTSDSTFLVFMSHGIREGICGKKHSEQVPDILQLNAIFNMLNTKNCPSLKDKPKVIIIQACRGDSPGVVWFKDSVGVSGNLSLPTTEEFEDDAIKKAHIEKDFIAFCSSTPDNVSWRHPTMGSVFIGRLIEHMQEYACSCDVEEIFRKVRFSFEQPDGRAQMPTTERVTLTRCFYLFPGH
Kind of assay: Second-order inhibition rate of caspase-1 was determined by progress curve method. Summed up: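 Caspase-1 assay buffer: 100 mM HEPES, 0.5 mM EDTA, 20% (v/v) glycerol, 5 mM DTT, pH 7.5. Substrate: Ac-YVAD-AMC.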
Molecule `CC(C)[C@H](NC(=O)CCc1ccccc1)C(=O)N[C@@H](C)C(=O)NN(CC(=O)O)C(=O)[C@H]1O[C@@H]1C(=O)OCc1ccccc1` (stereo in doubt; 23d(S,S)) registered a k2 of 52100 M⁻¹ s⁻¹.
Same read-out and setting: as for `CCOC(=O)[C@H]1O[C@@H]1C(=O)N(CC(=O)O)NC(=O)[C@@H](NC(=O)[C@H](CCC(=O)O)NC(=O)[C@@H](NC(=O)OCc1ccccc1)[C@@H](C)CC)[C@@H](C)O`, the figure is 12400 M⁻¹ s⁻¹.

A further assay addresses Cathepsin B (Homo sapiens) (UniProt P07858). In words: Tested for inhibition of cathepsin B by the compound.
Consider `CC(C)[C@H](NC(=O)CCc1ccccc1)C(=O)N[C@@H](C)C(=O)NN(CC(=O)O)C(=O)[C@H]1O[C@@H]1C(=O)OCc1ccccc1` (stereo in doubt; 23d(S,S)), for which the k obs / 1 was below 10 M⁻¹ s⁻¹.

The next assay has as its target Pepsin A (Sus scrofa) (UniProt P00791). In words: Tested for inhibition of porcine pepsin by the compound; NI = No Inhibition.
Regarding `CC(C)[C@H](NC(=O)CCc1ccccc1)C(=O)N[C@@H](C)C(=O)NN(CC(=O)O)C(=O)[C@H]1O[C@@H]1C(=O)OCc1ccccc1` (stereo in doubt; 23d(S,S)), the “k obs / 1” value is “inactive”.
The same measure, in the same setting: under `CCOC(=O)[C@H]1O[C@@H]1C(=O)N(CC(=O)O)NC(=O)[C@@H](NC(=O)[C@H](CCC(=O)O)NC(=O)[C@@H](NC(=O)OCc1ccccc1)[C@@H](C)CC)[C@@H](C)O` stands “inactive”.

A further assay relates to Cathepsin B. In words: Tested for inhibition of cathepsin B by the compound; NI = No Inhibition.
`CCOC(=O)[C@H]1O[C@@H]1C(=O)N(CC(=O)O)NC(=O)[C@@H](NC(=O)[C@H](CCC(=O)O)NC(=O)[C@@H](NC(=O)OCc1ccccc1)[C@@H](C)CC)[C@@H](C)O`: the “k obs / 1” value is “inactive”.

For the next assay, the target named is Caspase-8 (Homo sapiens) (UniProt Q14790). In words: Second-order inhibition rate of caspase-8 was determined by progress curve method. Summed up:
as §1
Molecule `CC(C)[C@H](NC(=O)CCc1ccccc1)C(=O)N[C@@H](C)C(=O)NN(CC(=O)O)C(=O)[C@H]1O[C@@H]1C(=O)OCc1ccccc1` (stereo in doubt; 23d(S,S)) gave a k2 of 1560 M⁻¹ s⁻¹.
Molecule `CCOC(=O)[C@H]1O[C@@H]1C(=O)N(CC(=O)O)NC(=O)[C@@H](NC(=O)[C@H](CCC(=O)O)NC(=O)[C@@H](NC(=O)OCc1ccccc1)[C@@H](C)CC)[C@@H](C)O` had a k2 of 52800 M⁻¹ s⁻¹.
